Results as given in paper PMC3018740 (Fitoterapia, 2010).
“Also recorded” adds a separate entry of the source.

Experiments:
Human recombinant COX-2 [1] = target: T1, Human recombinant COX-2 (Homo sapiens, UniProt P35354); test: Pulsed ultrafiltration LC-MS-MS screening for COX-2 ligands; type: binding; conditions: for Relative binding to COX-2: bound/free ratio = (pulsed ultrafiltration peak area)/(peak area washing buffer); for Specific binding to COX-2 (in words): pulsed ultrafiltration LC-MS-MS
T1 sequence (P35354 18-604): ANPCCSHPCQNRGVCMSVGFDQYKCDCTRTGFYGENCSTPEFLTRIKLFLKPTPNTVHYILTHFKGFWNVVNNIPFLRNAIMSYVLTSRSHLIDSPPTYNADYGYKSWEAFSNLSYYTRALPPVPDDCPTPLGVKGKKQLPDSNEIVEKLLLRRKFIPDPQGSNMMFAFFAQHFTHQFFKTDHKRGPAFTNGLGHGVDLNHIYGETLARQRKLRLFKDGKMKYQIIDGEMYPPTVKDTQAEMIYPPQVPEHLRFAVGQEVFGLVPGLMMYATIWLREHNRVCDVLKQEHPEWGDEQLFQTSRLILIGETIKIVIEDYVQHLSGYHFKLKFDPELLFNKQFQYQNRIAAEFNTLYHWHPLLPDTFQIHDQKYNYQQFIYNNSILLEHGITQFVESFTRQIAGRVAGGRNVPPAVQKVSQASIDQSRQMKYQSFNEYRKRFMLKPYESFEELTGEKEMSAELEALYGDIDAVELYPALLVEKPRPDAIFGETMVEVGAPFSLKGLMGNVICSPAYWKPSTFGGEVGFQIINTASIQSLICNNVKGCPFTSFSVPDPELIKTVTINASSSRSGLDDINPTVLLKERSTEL

COX-2 = conditions: read-out: Previously reported IC50 for inhibition of COX-2; cell-based assay; cited from earlier work
ovine COX-1 = target: T2, ovine COX-1 (Ovis aries, UniProt P05979); test: COX-1 inhibition assay; type: biochemical; conditions: for IC50: read-out: IC50 COX-1, purified compounds
T2 sequence (P05979 25-600): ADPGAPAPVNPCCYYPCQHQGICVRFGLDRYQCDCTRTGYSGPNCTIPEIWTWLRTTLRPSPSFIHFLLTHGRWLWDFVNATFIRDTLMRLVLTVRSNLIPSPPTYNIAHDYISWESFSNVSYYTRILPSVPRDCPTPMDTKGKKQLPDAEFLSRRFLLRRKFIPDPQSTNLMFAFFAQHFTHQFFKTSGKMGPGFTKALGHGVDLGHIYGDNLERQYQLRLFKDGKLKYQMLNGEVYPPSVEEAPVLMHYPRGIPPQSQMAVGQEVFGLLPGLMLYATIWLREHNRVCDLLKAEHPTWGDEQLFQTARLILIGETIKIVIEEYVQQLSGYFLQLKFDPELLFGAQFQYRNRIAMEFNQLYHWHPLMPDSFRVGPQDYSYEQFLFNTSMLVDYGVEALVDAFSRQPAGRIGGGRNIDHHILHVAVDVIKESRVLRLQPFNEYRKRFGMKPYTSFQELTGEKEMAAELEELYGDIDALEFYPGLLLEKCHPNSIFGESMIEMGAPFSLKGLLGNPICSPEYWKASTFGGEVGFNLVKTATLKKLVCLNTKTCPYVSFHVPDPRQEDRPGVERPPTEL
Summary of the method: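 PGE2 produced by COX-1 with test compound present was quantified by LC-MS-MS. Percent inhibition was calculated against PGE2 from the negative-control incubation. Each compound was tested at 12 concentrations, three times each. IC50 was obtained by fitting the inhibition curve.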

Human recombinant COX-2 [2] = target: T1, Human recombinant COX-2; test: COX-2 inhibition assay; type: biochemical; conditions: read-out: IC50 COX-2; purified compounds

Compound | Relative binding to COX-2 (Human recombinant COX-2 [1]) | Specific binding to COX-2 (in words) (Human recombinant COX-2 [1]) | IC50 (COX-2) [µM] | Inhibition of COX-1 (in words) (ovine COX-1) | IC50 (ovine COX-1) [µM] | IC50 (Human recombinant COX-2 [2]) [µM]
6-dehydro-6-gingerol | 0 |  |  |  |  | 
CCCCC/C=C/[C@H](O)CC(=O)CCc1ccc(O)c(OC)c1 [6-dehydro-8-gingerol] | 0 |  |  |  |  | 
CCCCCCC/C=C/[C@H](O)CC(=O)CCc1ccc(O)c(OC)c1 [6-dehydro-10-gingerol] | 0.15 ± 0.01 | bound to the enzyme active site |  |  |  | 
CCCCC[C@H](O)C[C@H](O)CCc1ccc(O)c(OC)c1 [6-gingerdiol] | 0 |  |  |  |  | 
CCCCCC(=O)CC(=O)CCc1ccc(O)c(OC)c1 [6-gingerdione] | 0.23 ± 0.02 | bound to the enzyme active site |  |  |  | 
CCCCC[C@H](O)CC(=O)CCc1ccc(O)c(OC)c1 [6-gingerol] | 0 | not 6-gingerol or 8-gingerol bound to COX-2 | > 50 |  |  | 
CCCCCCCC(=O)CCc1ccc(O)c(OC)c1 [6-paradol] |  | bound to the enzyme active site; also recorded: bound to COX-2 |  |  |  | 
CCCCC/C=C/C(=O)CCc1ccc(O)c(OC)c1 [6-shogaol] | 0 | COX-2 ligands but not 6-shogaol or 12-shogaol | 2.1 |  |  | 
CCCCCCCC(O)CC(O)CCc1ccc(O)c(OC)c1 (stereo not shown) [8-gingerdiol] | 0 |  |  |  |  | 
CCCCCCCC(=O)CC(=O)CCc1ccc(O)c(OC)c1 [8-gingerdione] | 0.20 ± 0.03 | bound to the enzyme active site |  |  |  | 
CCCCCCC[C@H](O)CC(=O)CCc1ccc(O)c(OC)c1 [8-gingerol] | 0 | not 6-gingerol or 8-gingerol bound to COX-2 | 10 |  |  | 
CCCCCCCCCC(=O)CCc1ccc(O)c(OC)c1 [8-paradol] | 0.70 ± 0.02 | bound to the enzyme active site; also recorded: bound to COX-2 |  |  |  | 
CCCCCCC/C=C/C(=O)CCc1ccc(O)c(OC)c1 [8-shogaol] | 0.27 ± 0.02 | bound to the enzyme active site; also recorded: COX-2 ligands | 7.2 | No inhibition of COX-1 was detected; also recorded: did not inhibit COX-1 | > 50 | 17.5 ± 2.2
CCCCCCCCCC(=O)CC(=O)CCc1ccc(O)c(OC)c1 [10-gingerdione] | 0.24 ± 0.05 | bound to the enzyme active site |  |  |  | 
CCCCCCCCC[C@H](O)CC(=O)CCc1ccc(O)c(OC)c1 [10-gingerol] | 0.17 ± 0.03 | bound to the enzyme active site; also recorded: bound to COX-2 |  | No inhibition of COX-1 was detected; also recorded: did not inhibit COX-1 | > 50 | 32 ± 1.5
CCCCCCCCCCCC(=O)CCc1ccc(O)c(OC)c1 [10-paradol] | 0 | not 10-paradol bound to COX-2 |  |  |  | 
CCCCCCCCC/C=C/C(=O)CCc1ccc(O)c(OC)c1 [10-shogaol] | 0.35 ± 0.03 | bound to the enzyme active site; also recorded: COX-2 ligands |  | No inhibition of COX-1 was detected; also recorded: did not inhibit COX-1 | > 50 | 7.5 ± 0.6
CCCCCCCCCCC[C@H](O)CC(=O)CCc1ccc(O)c(OC)c1 [12-gingerol] | 0.23 ± 0.01 | bound to the enzyme active site; also recorded: bound to COX-2 |  |  |  | 
CCCCCCCCCCC/C=C/C(=O)CCc1ccc(O)c(OC)c1 [12-shogaol] | 0 | COX-2 ligands but not 6-shogaol or 12-shogaol |  |  |  | 
